Results: ChEMBL document CHEMBL1126990, “Design and synthesis of 18F-labeled neurotoxic analogs of MPTP” (J Med Chem, 1993)

Experiments:
Assay type in all cases: ADME
[1] = Ratio between Vmax and Km
Procedure, shortened: (§1)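 Rat liver MAO (crude P2 mitochondrial fraction from adult male Wistar rats, in pH 7.4 phosphate buffer) incubated with substrate at 30 μM to 5 mM; colorimetric detection of H2O2 formed. Blanks contained 0.1 mM pargyline. Vmax and Km from linear regression of Lineweaver-Burk plots; means ± SE of n separate experiments; ANOVA with post-hoc Scheffe test.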

[2] = organism: Rattus norvegicus; assay: Maximal rate (Vmax) for oxidation by rat liver MAO; procedure, shortened: as §1
[3] = system: MAO; assay: Michaelis-Menten constant (Km) for oxidation by rat liver MAO; procedure, shortened: as §1
[4] = organism: Rattus norvegicus; assay: Maximal rate (Vmax) for oxidation by rat liver MAO (results are means of number of separate experiments, n=5); procedure, shortened: as §1
[5] = separate experiments, n=5); procedure, shortened: as §1

SMILES: CN1CC=C(c2ccccc2CO)CC1
- Ratio [1]: 0.74
- Vmax [2]: 273 nM hr-1 (mg of protein)-1
- Km [3]: 370 µM

SMILES: CN1CC=C(c2ccccc2CCl)CC1
- Ratio [1]: 1.24
- Vmax [4]: 231 nM hr-1 (mg of protein)-1
- Km [5]: 186 µM
